Most compounds without a hit are left out; they make up all but 2.1% or so of the library.
RanGTP-Imp inh – inhibitors of RanGTP-importin-beta interaction, primary screen, biochemical, FRET, CFP-Ran, YFP-importin-beta, homogeneous. cell-free CFP-Ran/YFP-importin-beta FRET ratio. inhibition, % (concentration not given with the values). 300,000 compounds, 1.1% hits;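 active = more than half of the replicate wells show a fall in the fluorescence ratio signal beyond about 16%, limit read from the data, passing the limit was not always enough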
TbHK1 inh – T. brucei hexokinase 1 inhibition. recombinant TbHK1, G6PDH-coupled NADH A340. inhibition, % at 10 µM. 220,000 compounds, 0.11% hits;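 active = inhibition of 50% or more in the single-dose primary screen; inactive = inhibition below 50%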
Runt-CBFb FRET – Runt domain-CBFb interaction inhibition | 220,000 compounds, 0.46% hits | Cerulean-Runt/Venus-CBFb FRET ratio 530/480, 1 h | Q01196+Q13951 | inhibition, % at 20 µM;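 active = inhibition over about 50% at 20 µM in the single-dose screen, limit read from the data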
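Assay system: Cerulean-Runt domain fusion protein, energy donor; Signal: fluorescence energy transfer, 422 nm excitation, 530/480 nm emission; Timing: 1 h compound exposure, room temperature; Control set: unlabeled CBFb; Medium: Tris buffer pH 7.5 with salts and BSA; Compound: single test concentration of 20 µM, 1% DMSO final; Probe or stimulus: Venus-CBFb 100 nM.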
Hck-Nef inh – inhibitors of human Hck kinase activated by Nef; P08631; Recombinant Hck-YEEI plus Nef, Z-Lyte FRET kinase assay; inhibition, % at 20 µM; 220,000 compounds, 0.68% hits; AID 463187;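 active = Hck-Nef kinase inhibition above about 50%, limit read from the data; inactive = inhibition below that limit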
p97 inhibitor – blocks human p97 ATPase activity; inhibition, % at 8 µM; recombinant p97 ATPase, Kinase-Glo ATP luminescence, 3 h; P55072; 220,000 compounds, 0.42% hits; in the data active = inhibition above about 15%
Target sequence (P55072 whole entry, looked up): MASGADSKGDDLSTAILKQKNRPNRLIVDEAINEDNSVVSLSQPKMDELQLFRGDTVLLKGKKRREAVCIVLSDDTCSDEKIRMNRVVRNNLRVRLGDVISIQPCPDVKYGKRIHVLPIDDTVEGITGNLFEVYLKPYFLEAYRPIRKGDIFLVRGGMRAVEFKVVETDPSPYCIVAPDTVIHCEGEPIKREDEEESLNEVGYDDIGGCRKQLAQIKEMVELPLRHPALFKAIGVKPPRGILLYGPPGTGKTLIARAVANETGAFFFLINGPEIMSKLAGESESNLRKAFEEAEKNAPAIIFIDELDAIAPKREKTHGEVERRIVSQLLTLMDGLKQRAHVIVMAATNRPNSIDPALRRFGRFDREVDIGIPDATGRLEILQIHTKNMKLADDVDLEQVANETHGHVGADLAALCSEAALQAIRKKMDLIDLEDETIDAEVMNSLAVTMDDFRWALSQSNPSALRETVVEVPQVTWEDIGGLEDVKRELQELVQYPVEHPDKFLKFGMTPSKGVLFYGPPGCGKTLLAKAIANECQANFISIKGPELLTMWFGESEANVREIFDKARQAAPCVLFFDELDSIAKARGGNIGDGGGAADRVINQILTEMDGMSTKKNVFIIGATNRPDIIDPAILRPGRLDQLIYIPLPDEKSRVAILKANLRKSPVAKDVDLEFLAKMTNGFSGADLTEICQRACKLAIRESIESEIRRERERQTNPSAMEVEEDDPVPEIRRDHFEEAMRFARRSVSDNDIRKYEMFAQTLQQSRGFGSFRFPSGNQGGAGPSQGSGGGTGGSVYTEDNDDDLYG
Runt-SMMHC FRET – Runt domain-CBFb-SMMHC interaction inhibition. Q01196+Q13951. 220,000 compounds, 0.74% hits. Cerulean-Runt/Venus-CBFb-SMMHC FRET ratio 530/480, 1 h. inhibition, % at 20 µM. AID 1434;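 active = mean inhibition across duplicate retests at 20 µM reaching about 50%, limit read from the data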;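 also: inhibitors lower the FRET ratio by blocking Runt binding to CBFb-SMMHC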
Hits are given with their value.

Cc1cc(/C=N/NC(=O)Cn2c3ccccc3c(=O)c3ccccc32)c(C)n1-c1ccccc1 was read as RanGTP-Imp inh 93.9, TbHK1 inh inactive, Hck-Nef inh inactive, p97 inhibitor inactive and Runt-SMMHC FRET inactive.
Screening N#C/C(=C(/O)COC(=O)CCc1ccc(S(=O)(=O)N2CCOCC2)cc1)c1nc2ccccc2[nH]1 returned RanGTP-Imp inh 28.8, TbHK1 inh inactive, Runt-CBFb FRET inactive, Hck-Nef inh inactive, p97 inhibitor inactive and Runt-SMMHC FRET inactive.
`CCN(CC)CCCNC(=O)C1CCC(=O)N(c2ccc(OC)cc2)C1c1ccc(F)cc1` (stereo unspecified) gave RanGTP-Imp inh 54, TbHK1 inh inactive, Runt-CBFb FRET inactive, Hck-Nef inh inactive, p97 inhibitor inactive and Runt-SMMHC FRET inactive.
Screening COC(=O)c1noc(C)c1-c1ccnn1C(=O)c1ccc(C)cc1 returned RanGTP-Imp inh 11.7, TbHK1 inh inactive, Runt-CBFb FRET inactive, Hck-Nef inh inactive, p97 inhibitor inactive and Runt-SMMHC FRET inactive.
For COC(=O)C1CCN(c2cc(=O)n(C3CCCCC3)c(=O)[nH]2)CC1 the results were RanGTP-Imp inh 63, TbHK1 inh inactive, Runt-CBFb FRET inactive, Hck-Nef inh inactive, p97 inhibitor inactive and Runt-SMMHC FRET inactive.
For N=c1c(C(=O)NCCc2ccccc2)cc2c(=O)n3ccccc3nc2n1CCCN1CCOCC1 the results were RanGTP-Imp inh 175.
For CCOc1ccc(S(=O)(=O)NCCCN2CCOCC2)cc1 the results were RanGTP-Imp inh inactive, TbHK1 inh inactive, Runt-CBFb FRET inactive, Hck-Nef inh inactive, p97 inhibitor inactive and Runt-SMMHC FRET inactive.
Screening O=C(CSc1nc2ccccc2c2nc3ccccc3n12)NCc1ccco1 returned RanGTP-Imp inh inactive, TbHK1 inh inactive, Runt-CBFb FRET inactive, Hck-Nef inh 81.6, p97 inhibitor inactive and Runt-SMMHC FRET inactive.
O=C(N(c1ccccc1)c1ccccc1)N(c1ccccc1)c1ccccc1 was read as RanGTP-Imp inh inactive, TbHK1 inh inactive, Runt-CBFb FRET inactive, Hck-Nef inh inactive, p97 inhibitor inactive and Runt-SMMHC FRET inactive.
`C/C(N)=C(/C#N)C(=O)COc1ccc(Cl)cc1Cl` gave RanGTP-Imp inh inconclusive, TbHK1 inh inactive, Runt-CBFb FRET inactive, Hck-Nef inh inactive, p97 inhibitor inactive and Runt-SMMHC FRET inactive.
CC(=O)COc1ccc2cc(-c3ccccc3)c(=O)oc2c1 was read as RanGTP-Imp inh inactive.
For Cc1cc(=O)[nH]c(NCc2ccc(Cl)cc2)n1 the results were RanGTP-Imp inh inactive.
Screening CONC(=O)Nc1ccccc1[N+](=O)[O-] returned RanGTP-Imp inh inactive, TbHK1 inh inactive, Runt-CBFb FRET inactive, Hck-Nef inh inactive, p97 inhibitor inactive and Runt-SMMHC FRET inactive.
For Cc1c(NC(=O)C(C)OC(=O)CCC2CCCC2)c(=O)n(-c2ccccc2)n1C (stereo unspecified) the results were RanGTP-Imp inh inactive, TbHK1 inh inactive, Runt-CBFb FRET inactive, Hck-Nef inh inactive, p97 inhibitor inactive and Runt-SMMHC FRET inactive.
`Cc1ccc(/C=C2\Oc3cc(OCC(=O)NN)ccc3C2=O)o1` gave RanGTP-Imp inh 54.
For CCc1nc(N2CCN(CC(=O)NCC3CCCO3)CC2)c(C#N)c2c1COC(C)(C)C2 (stereo unspecified) the results were RanGTP-Imp inh inactive.
For COc1ccc(C(=O)N=c2sc3ccccc3n2C)cc1 the results were RanGTP-Imp inh inactive, TbHK1 inh inactive, Runt-CBFb FRET inactive, Hck-Nef inh inactive, p97 inhibitor inactive and Runt-SMMHC FRET inactive.
Screening CCC(C)OC(=O)C1=C(C)NC(=O)CC1c1ccccc1OC (stereo unspecified) returned RanGTP-Imp inh inactive, TbHK1 inh inactive, Runt-CBFb FRET inactive, Hck-Nef inh inactive, p97 inhibitor inactive and Runt-SMMHC FRET inactive.
`COc1ccc(NC(=O)CCl)cn1` gave RanGTP-Imp inh inactive, TbHK1 inh inactive, Runt-CBFb FRET inactive, Hck-Nef inh inactive, p97 inhibitor 24.7 and Runt-SMMHC FRET inactive.
COc1ccc(-c2ccc(-c3noc(C4CCCCC4)n3)c(OC)n2)cc1 was read as RanGTP-Imp inh 19, TbHK1 inh inactive, Runt-CBFb FRET inactive, Hck-Nef inh inactive, p97 inhibitor inactive and Runt-SMMHC FRET inactive.
For Cc1cc2cc(C#N)c(NCCNC(=S)NCCCN3CCOCC3)nc2cc1C the results were RanGTP-Imp inh inconclusive, TbHK1 inh inactive, Runt-CBFb FRET inactive, Hck-Nef inh inactive, p97 inhibitor inactive and Runt-SMMHC FRET 88.
CCN(CC)CCNc1c2c(c(C#N)c3nc4ccccc4n13)CCCC2 was read as RanGTP-Imp inh inconclusive, TbHK1 inh inactive, Runt-CBFb FRET inactive, Hck-Nef inh inactive, p97 inhibitor inactive and Runt-SMMHC FRET 61.
`CCOn1c(=O)c(-c2cccs2)[n+]([O-])c2ccccc21` gave RanGTP-Imp inh 21, TbHK1 inh inactive, Runt-CBFb FRET inactive, Hck-Nef inh inactive, p97 inhibitor inactive and Runt-SMMHC FRET inactive.
`CCN(CC)c1ccc2c(C)c(-c3ccc(N)cc3)c(=O)oc2c1` gave RanGTP-Imp inh 136, TbHK1 inh inactive, Runt-CBFb FRET inactive, Hck-Nef inh inactive, p97 inhibitor inactive and Runt-SMMHC FRET 64.
`COC(=O)C1CCN(c2cc(=O)n(Cc3ccc(F)cc3)c(=O)[nH]2)CC1` gave RanGTP-Imp inh 59, TbHK1 inh inactive, Runt-CBFb FRET inactive, Hck-Nef inh inactive, p97 inhibitor inactive and Runt-SMMHC FRET inactive.
For Cc1ccc(NC(=S)NCc2ccc(S(N)(=O)=O)cc2)cc1Cl the results were RanGTP-Imp inh inactive, TbHK1 inh inactive, Runt-CBFb FRET inactive, Hck-Nef inh inactive, p97 inhibitor inactive and Runt-SMMHC FRET inactive.
Screening CCCC(=O)Nc1ccc(C(=O)NCc2ccccc2Cl)cc1 returned RanGTP-Imp inh inconclusive, TbHK1 inh inactive, Runt-CBFb FRET inactive, Hck-Nef inh inactive, p97 inhibitor inactive and Runt-SMMHC FRET inactive.
`Cc1cc(Cl)ccc1NC(=O)NC1CCN(S(=O)(=O)c2ccc(F)cc2)CC1` gave RanGTP-Imp inh inactive, TbHK1 inh inactive, Runt-CBFb FRET inactive, Hck-Nef inh inactive, p97 inhibitor inactive and Runt-SMMHC FRET inactive.
For Cc1nc([N+](=O)[O-])c(Sc2nc3ccc([N+](=O)[O-])cc3[nH]2)n1Cc1ccccc1 the results were RanGTP-Imp inh inactive, TbHK1 inh inactive, Runt-CBFb FRET 115, Hck-Nef inh inactive, p97 inhibitor inactive and Runt-SMMHC FRET inactive.
`C[C@@H](C(=O)CC(=O)OC(C)(C)C)[C@@H](O)c1c(F)cccc1Cl` gave RanGTP-Imp inh inactive.
`Cc1cccn2c(=O)c(/C=C(\C#N)C(=O)NCc3ccco3)c(N3CCCC(C)C3)nc12` (stereo unspecified) gave RanGTP-Imp inh inactive, TbHK1 inh inactive, Runt-CBFb FRET 98, Hck-Nef inh inactive and p97 inhibitor inactive.
`COc1ccc(NC(=O)/C(Cl)=C(/Cl)S(=O)Cc2ccc(Cl)cc2)cn1` (stereo unspecified) gave TbHK1 inh inactive, Runt-CBFb FRET inactive, Hck-Nef inh inactive, p97 inhibitor 20.0 and Runt-SMMHC FRET inactive.
Screening CCOc1ccc(CCNC(=O)c2nnn(CC(=O)Nc3ccccc3C)c2N)cc1OCC returned RanGTP-Imp inh inactive.

Compound activity from PubChem BioAssay.
